Key:
PC3E cells = assay: Prostate tumor cell growth, PC3E; type: cell-based; conditions: for inhibition of PC3E cell growth: dose-response; for sensitization of PC3E cells by overexpression of RGS17: transient transfection, data not shown
RWPE-1 cells = assay: Prostate cell growth, RWPE-1; type: cell-based; conditions: immortalized epithelial, normal cells
RGS17 [1] = target: T1, RGS17 (Homo sapiens, UniProt Q9UGC6); assay: Differential scanning fluorimetry; type: binding; conditions: DSF
T1 sequence (Q9UGC6 72-206 limits assumed): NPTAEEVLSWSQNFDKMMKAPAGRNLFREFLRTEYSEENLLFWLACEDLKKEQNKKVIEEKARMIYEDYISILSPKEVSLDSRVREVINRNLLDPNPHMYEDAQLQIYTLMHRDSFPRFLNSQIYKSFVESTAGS

A549 lung tumor cells = assay: Growth of A549 lung tumor cells; type: cell-based; conditions: up to 1 µM, 6 days in culture, relative to DMSO control
Outline: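 Subconfluent A549 cells were trypsinized, counted and plated at 1000 per well in 24-well plates, then left to attach overnight. Triplicate wells received test compound or matched DMSO (≤0.2% final). Confluence was imaged every 2 h for 6 days, with images checked to exclude morphology effects. Change in confluence was expressed relative to DMSO and plotted against concentration. IC50 was solved by linear regression at 0.5 relative growth.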

TEM4-18 cells = assay: Prostate tumor cell growth, TEM4-18; type: cell-based; conditions: dose-response
RGS17ΔN (1ZV4 construct) = target: T2, RGS17ΔN (1ZV4 construct) (Homo sapiens, UniProt Q9UGC6); assay: Covalent modification of RGS17 by ESI-TOFMS; type: binding; conditions: ESITOFMS, 5:1 test compound to RGS17, 72 h
T2 sequence (Q9UGC6 72-206): T1 sequence (Q9UGC6 72-206 limits assumed)
Outline: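 Protein: RGS17ΔN (1ZV4 construct) at 20 µM in 25 mM HEPES, 100 mM NaCl, 5% DMSO, pH 8. Incubated at 4 °C for 72 h with or without 100 µM test compound. Dialysed 24 h at 4 °C against 25 mM NH4HCO3 and 100 µM NaCl to remove noncovalent compound, with a second dialysis for some compounds. Analysed by direct-infusion positive-mode ESI-TOF with spectral deconvolution.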

[2] = Solubility in aqueous buffer for ITC; type: physicochemical; conditions: at the high concentration needed for the ITC experiment
[3] = target: T3, RGS17ΔN–Gαo interaction in HEK293T cells (Homo sapiens, UniProt Q9UGC6); assay: Confocal localization of GFP-RGS17ΔN cotransfected with hGαo; type: cell-based; conditions: for delocalization of RGS17ΔN from the cell membrane, GFP signal quantification: 10 µM, longer time course; for delocalization of RGS17ΔN from the cell membrane: 100 µM
T3 sequence (Q9UGC6 61-210): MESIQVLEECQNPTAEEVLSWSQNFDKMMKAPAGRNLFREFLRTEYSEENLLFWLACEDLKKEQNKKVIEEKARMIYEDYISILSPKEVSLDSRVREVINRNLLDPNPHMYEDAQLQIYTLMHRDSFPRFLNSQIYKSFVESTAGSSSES

[4] = test system: RGS17ΔN–Gαo interaction in HEK293T cells; assay: as above; type: cell-based; conditions: 100 µM, imaging time course
CREB phosphorylation = CREB phosphorylation upon stimulation with forskolin; type: cell-based; conditions: compared to DMSO-treated controls, data not shown
RGS17 [5] = target: T1, RGS17; assay: Isothermal titration calorimetry; type: binding; conditions: for change in enthalpy ΔH / entropic change TΔS / protein:ligand binding stoichiometry / ΔG binding: ITC
[6] = target: T4, RGS17–Gαo interaction in HEK293T cells (Homo sapiens, UniProt Q9UGC6); assay: Confocal localization of GFP full-length RGS17 cotransfected with Gαo; type: cell-based; conditions: 100 µM, 10 min
T4 sequence (Q9UGC6 1-210): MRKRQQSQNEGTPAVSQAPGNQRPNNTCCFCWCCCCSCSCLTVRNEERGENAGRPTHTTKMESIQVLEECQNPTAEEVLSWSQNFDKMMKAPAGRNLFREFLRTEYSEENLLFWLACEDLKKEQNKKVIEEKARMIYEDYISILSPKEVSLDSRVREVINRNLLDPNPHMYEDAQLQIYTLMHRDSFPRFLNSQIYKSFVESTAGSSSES
Outline: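 HEK293T cells were plated at 25 000 per well on poly-D-lysine-coated glass-bottom plates and held overnight at 37 °C, 5% CO2. They were cotransfected with hGαo (pcDNA 3.1(+)) and pAcGFP-RGS17FL using Lipofectamine 2000. At 24 h the medium was replaced with serum-free, phenol-red-free DMEM. Test compound was added at 2× in that medium to give 1× final (0.07–0.8% DMSO). Live cells were imaged by confocal microscopy.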

Gα protein = Gα protein (Homo sapiens, UniProt P09471); assay: Differential scanning fluorimetry; type: binding; conditions: DSF, data not shown
Sequence of Gα protein (P09471 whole entry): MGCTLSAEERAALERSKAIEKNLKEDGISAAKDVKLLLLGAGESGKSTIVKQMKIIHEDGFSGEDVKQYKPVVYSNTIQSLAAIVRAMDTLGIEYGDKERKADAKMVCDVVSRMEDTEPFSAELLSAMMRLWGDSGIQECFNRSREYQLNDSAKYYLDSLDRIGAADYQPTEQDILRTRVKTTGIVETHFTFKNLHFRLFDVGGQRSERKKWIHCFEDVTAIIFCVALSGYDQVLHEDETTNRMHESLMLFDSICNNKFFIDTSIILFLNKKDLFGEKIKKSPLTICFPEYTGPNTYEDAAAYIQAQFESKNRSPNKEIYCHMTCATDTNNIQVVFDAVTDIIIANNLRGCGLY

| Compound | inhibition of PC3E cell growth (PC3E cells) | sensitization of PC3E cells by overexpression of RGS17 (PC3E cells) | growth arrest of RWPE-1 cells (RWPE-1 cells) | melting temperature (Tm) shift for RGS17 (RGS17 [1]) | inhibition of A549 cell growth (A549 lung tumor cells) | inhibition of TEM4-18 cell growth (TEM4-18 cells) | covalent adduct formation with RGS17 (RGS17ΔN (1ZV4 construct)) | solubility in aqueous buffer [2] | delocalization of RGS17ΔN from the cell membrane, GFP signal quantification [3] | delocalization of RGS17ΔN from the cell membrane [3] | gross morphological changes indicative of cytotoxicity [4] | reduction of CREB phosphorylation (CREB phosphorylation) | change in enthalpy ΔH (RGS17 [5]) [kcal/mol] | entropic change TΔS (RGS17 [5]) [kcal/mol] | protein:ligand binding stoichiometry (RGS17 [5]) | ΔG binding (RGS17 [5]) [kcal/mol] | Kd (RGS17 [5]) [nM] | localization of GFP full-length RGS17 [6] | shift in Tm for the G protein (Gα protein) |
| --- | --- | --- | --- | --- | --- | --- | --- | --- | --- | --- | --- | --- | --- | --- | --- | --- | --- | --- | --- |
| CC1=C(O)C(=O)C=C2C1=CC=C1[C@@]2(C)CC[C@@]2(C)[C@@H]3C[C@](C)(C(=O)O)CC[C@]3(C)CC[C@]12C [compound 2, celastrol] | inhibited the growth | did not result in a sensitization | caused growth arrest | only minor melting temperature (Tm) shifts | sub-micromolar inhibition | inhibited the growth | both singly and doubly adducted species | not soluble | loss of this enrichment at T = final | disrupt RGS17–Gα interaction | lack of gross morphological changes |  |  |  |  |  |  |  |  |
| O=c1c(-c2cc(O)c(O)c(O)c2)coc2cc(O)c(O)c(O)c12 [compound 4, irigenol] |  |  |  | only minor melting temperature (Tm) shifts | did not demonstrate any level of growth inhibition |  | could not be detected |  | demonstrated the same trend | disrupt RGS17–Gα interaction | lack of gross morphological changes | trended toward the proposed mechanism | -2.158 | 6.2313 | 0.33 | -8.389 |  |  |  |
| Cc1ccc(-n2sc(=O)n(Cc3ccc(F)cc3)c2=O)cc1 [CCG-50014, reference compound] |  |  |  |  |  |  |  |  |  | did not result in RGS17ΔN delocalization from the membrane | significant cell shrinkage |  |  |  |  |  |  |  |  |
| C[n+]1cc2c3c(ccc2c2ccc4cc5c(cc4c21)OCO5)OCO3 [compound 1, sanguinarine] | inhibited the growth | did not result in a sensitization | caused growth arrest | only minor melting temperature (Tm) shifts | sub-micromolar inhibition | inhibited the growth | could not be detected |  | loss of this enrichment at T = final | disrupt RGS17–Gα interaction | lack of gross morphological changes | trended toward the proposed mechanism | -0.148 | 8.0202 | 0.82 | -8.168 | 1000 | remained at the membrane |  |
| CC(C)=CCC[C@]1(C)C=Cc2c(O)c3c(c(CC=C(C)C)c2O1)O[C@]12C(=C[C@@H]4C[C@H]1C(C)(C)O[C@@]2(C/C=C(/C)C(=O)O)C4=O)C3=O [compound 3, (−)-gambogic acid] |  |  |  |  |  |  |  |  |  |  |  |  |  |  |  |  |  |  | drastic negative shift |
